This note sets out measurements from PubChem BioAssay AID493150 (Broad Institute, 2011).

Several values for one entry are separate records, joined by “and”; a condition that tells them apart may be missing. Identical values can stand only once. Inconclusive results are not listed. Activity calls are given as the source filed them.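 The calls were made as follows: active = compound whose fitted half-maximal growth inhibition concentration stays within ten times its top tested dose in every replicate test; inconclusive = replicate tests disagree, or flat partial inhibition, or poor curve fit; inactive = every replicate test inactive, including wrong-direction or flat responses.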

Test system in one assay: not listed separately
Nature of the assay: Candida CaCi-2 growth reduction under fluconazole – CaCi-2 strain, Alamar Blue, dry powder, set 5, confirmation (AID 493150). The note with it: C. albicans CaCi-2 + fluconazole, Alamar Blue growth, 48 h; at 10 µM (top of the series). An outline of the steps:
(§1)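 Test system: clinical Candida albicans isolate CaCi-2, resistant to fluconazole; Medium: RPMI/MOPS defined medium; Times: 48 h humidified 37 °C exposure, 2 h room-temperature dye step; Measured by: Alamar Blue fluorescence, Ex 544/Em 590 nm.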
Take `COC(=O)Cn1nc(-c2cncnc2)c2ccccc21`: the activity change, negative = inhibition was -5.14% (inactive).

Still in this assay, the particulars now being: C. albicans CaCi-2 + fluconazole, Alamar Blue growth, 48 h; at 12 µM (top of the series).
Turning to `COC(=O)Cn1nc(-c2ccccc2)c2ccc(C#N)cc21`, the activity change, negative = inhibition is -14.7% (inactive). As for `CCOC(=O)Cn1nc(-c2ccccc2)c2ccccc21`, the activity change, negative = inhibition is 4.8% (inactive). Regarding `COC(=O)CCn1nc(-c2ccccc2)c2ccccc21`, the activity change, negative = inhibition was 1.2% (inactive).

As to `N#CCn1nc(-c2ccccc2)c2ccccc21`, the activity change, negative = inhibition is -18.5% (inactive). On the same count and under the same terms, as for `c1ccc(-c2nn(Cc3ncco3)c3ccccc23)cc1`, the figure is 1.86% (inactive). Still for that read-out and setting: the figure for `CC(C)(C)OC(=O)Cn1nc(-c2ccccc2)c2ccccc21` is 17.1% (inactive); for `COCCn1nc(-c2ccccc2)c2ccccc21` it is -9.42% (inactive); for `O=C(Cn1nc(-c2ccccc2)c2ccccc21)Oc1ccccc1` it is -4.43% (inactive). Consider `COC(=O)Cn1nc(-c2ccc(C(F)(F)F)cc2)c2ccccc21`, for which the activity change, negative = inhibition is -0.629% (inactive).

In the case of `CC(C)OC(=O)Cn1nc(-c2ccccc2)c2ccccc21`, the activity change, negative = inhibition was 11.7% (inactive). In the case of `c1ccc(-c2nn(Cc3nn[nH]n3)c3ccccc23)cc1`, the activity change, negative = inhibition was -7.06% (inactive).

A further assay has as its system C. albicans CaCi-2 (fluconazole-resistant clinical isolate) + fluconazole, Alamar Blue growth, 48 h. The assay is described as above.
Conditions: not given
An outline of the steps:
as §1
On to `COC(=O)Cn1nc(-c2ccccc2)c2ccc(F)cc21`, for which the half-maximal activity concentration (AC50) (commonly the midpoint of the concentration-response curve, whichever way the signal moves) was 5.1 µM. For the molecule `COC(=O)Cn1nc(-c2ccccc2)c2ccc(Cl)cc21`, the AC50 was 3.79 µM.

Take `COC(=O)Cn1nc(-c2cccc(F)c2)c2ccccc21`: the AC50 was 1.41 µM. Same read-out and setting: as for `COC(=O)Cn1nc(-c2ccccc2OC)c2ccccc21`, the figure is 6.22 µM; as for `COC(=O)Cn1nc(-c2cccc(OC)c2)c2ccccc21`, 0.44 µM; as for `COC(=O)Cn1nc(-c2ccc(OC)cc2)c2ccccc21`, 4.22 µM. On the same count and under the same terms, the figure for `COC(=O)Cn1c2ccccc2c2nc3n(c(=O)c21)CCS3` is 3.83 µM; for `COC(=O)Cn1nc(-c2ccc(F)cc2)c2ccccc21` it is 5.61 µM. For `COC(=O)Cn1nc(-c2ccccc2)c2ccc(C)cc21`, the AC50 was 3.14 µM. With `COC(=O)Cn1nc(-c2ccccc2)c2cc(C)ccc21`, the AC50 is 3.28 µM. Same read-out and setting: as for `O=C(Cn1c2ccccc2c2nc3n(c(=O)c21)CCS3)N1CCCC1`, the figure is 1.04 µM and 1.87 µM; as for `COC(=O)Cn1nc(-c2cccc(C)c2)c2ccccc21`, 0.647 µM; as for `COC(=O)Cn1nc(-c2ccccc2)c2cc(F)ccc21`, 4.63 µM. The same measure, in the same setting: the figure for `COC(=O)Cn1nc(-c2ccccc2)c2ccc(OC)cc21` is 7.51 µM; for `COC(=O)Cn1nc(-c2ccccc2)c2cc(OC)ccc21` it is 10.4 µM; for `COC(=O)Cn1nc(-c2ccccc2)c2ccccc21` it is 1.2 µM.
